Data on 26 compounds can be found in ChEMBL document CHEMBL1155195 (J Med Chem, 2009).

Assay [1] deals with U-937. In words: Cytotoxicity against human U937 cells after 72 hrs by sulforhodamine B assay. The assay is classed as functional, cell-based. The settings on record: U-937, 72 h. A general note: In SRB staining, fixed cells bind dye roughly in proportion to their protein.
Assay [2] in a line: Binding affinity to zinc assessed as formation of zinc-compound complex by EGTA fluorescence titration assay.
Assay [3] deals with T1, Caspase-3 (Homo sapiens) (UniProt P42574).
T1 sequence (whole entry): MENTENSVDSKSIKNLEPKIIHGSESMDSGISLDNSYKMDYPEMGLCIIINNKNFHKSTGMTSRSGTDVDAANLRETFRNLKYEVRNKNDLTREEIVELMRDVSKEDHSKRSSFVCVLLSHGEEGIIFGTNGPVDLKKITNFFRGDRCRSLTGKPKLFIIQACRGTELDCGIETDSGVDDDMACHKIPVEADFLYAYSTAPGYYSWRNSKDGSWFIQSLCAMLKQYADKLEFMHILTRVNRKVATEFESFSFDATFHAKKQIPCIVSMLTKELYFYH
Description: Induction of procaspase 3 activation in human SK-MEL-5 cells at 25 uM after 1 hr by immunofluorescent staining-based confocal microscopy in presence of 25 uM caspase 3/7 inhibitor FAM-DEVD-fmk. Format: cell-based. The essentials:
(§1)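 Live SK-MEL-5 cells treated with DMSO or compound (25 μM) together with FAM-DEVD-fmk (25 μM), a fluorescent irreversible active-site caspase-3/-7 label, for 1 hour; washed in phenol red-free medium, incubated 2 hours further, then imaged by multiphoton confocal microscopy.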

For assay [4], the target named is T1, Caspase-3 (Homo sapiens). In words: Induction of procaspase 3 activation in human SK-MEL-5 cells assessed as caspase 3 cytoplasmic colocalization at 25 uM after 1 hr by immunofluorescent staining-based confocal microscopy. The assay is classed as cell-based. The essentials:
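SK-MEL-5 cells given DMSO or 25 μM compound for 1 hour, washed with phenol red-free medium, incubated 2 more hours, fixed, stained with rabbit anti-caspase-3 antibody (recognizes procaspase-3 and caspase-3) plus anti-rabbit Alexa Fluor 647 secondary, mounted and imaged by multiphoton confocal microscopy.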

In assay [5] the test system is U-937. Description: Induction of apoptosis in human U937 cells assessed as viable cells at 50 uM after 12 hrs by FITC-conjugated annexin V and propidium iodide staining-based flow cytometry. As to conditions: U-937, 12 h, read-out: Activity. The assay is classed as functional. In short, it runs like this:
(§2)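 U-937 cells incubated with compound at 50 μM or vehicle for 12 hours, then co-stained with propidium iodide and FITC-labeled Annexin V; Annexin V-positive/PI-negative cells scored as early apoptotic.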

Assay [6] has as its system U-937. In words: Induction of apoptosis in human U937 cells assessed as early apoptotic cells at 50 uM after 12 hrs by FITC-conjugated annexin V and propidium iodide staining-based flow cytometry. Format: functional. The essentials:
as §2

The subject of assay [7] is U-937. Description: Induction of apoptosis in human U937 cells assessed as late apoptotic cells at 50 uM after 12 hrs by FITC-conjugated annexin V and propidium iodide staining-based flow cytometry. Format: functional. In short, it runs like this:
as §2
Background: Flow cytometry measures light scatter and fluorescence of single cells or particles in a stream.

Assay [8] has as its system U-937. In words: Induction of apoptosis in human U937 cells assessed as non-viable necrotic cells at 50 uM after 12 hrs by FITC-conjugated annexin V and propidium iodide staining-based flow cytometry. The assay is classed as functional. The essentials:
as §2

The test system of assay [9] is SK-MEL-5. Description: Zinc chelating activity in human SK-MEL-5 cells assessed as appearance of punctate cytoplasmic staining pattern at 25 uM after 1 hr by immunofluorescent staining-based confocal microscopy. The assay is classed as functional, cell-based. The essentials:
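Live SK-MEL-5 cells incubated 1 hour with 25 μM fluorescent derivative, washed with phenol red-free medium, incubated 2 further hours; DNA stained with SYBR green; imaged by multiphoton confocal microscopy for subcellular, punctate cytoplasmic fluorescence.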

For assay [10], the target named is T1, Caspase-3 (Homo sapiens). Description: Induction of procaspase 3 activation in human SK-MEL-5 cells assessed as caspase 3 cytoplasmic colocalization at 25 uM after 1 hr by immunofluorescent staining-based confocal microscopy in presence of 25 uM caspase 3/7 inhibitor FAM-DEVD-fmk. Format: cell-based. The essentials: as §1
Assay [11] addresses T1, Caspase-3 (Homo sapiens). In words: Activation of 6xHis-tagged recombinant caspase 3 expressed in Escherichia coli BL21 (DE3) at 50 uM after 30 mins in presence of zinc ion.
The target in assay [12] is T1, Caspase-3 (Homo sapiens). Description: Inhibition of 6xHis-tagged recombinant caspase 3 expressed in Escherichia coli BL21 (DE3) at 10 uM after 30 mins in absence of zinc ion.

Structures are written as SMILES. pIC50, pKd: −log10 of the molar value. Calls of active or inactive are those of the source. The rule behind the calls is not given here.

Usually pIC50 stands for the negative decadic logarithm of the IC50, by convention in mol/L. What is called pKd is the negative decadic logarithm of the Kd, by convention in mol/L. As to `C=CCc1cccc(/C=N/N(C)C(=O)CN2CCN(Cc3ccccc3)CC2)c1O`, the pIC50 in assay [1] was 4.66. Moreover, the pKd in [2] was < 5.00.
On to `O=C(CN1CCN(Cc2ccccc2)CC1)N/N=C/c1ccccc1`, for which, in [1], the pIC50 was < 4.00. Besides, the pKd in [2] was < 5.00.
`C=CCc1cccc(/C=N/NC(=O)CN2CCN(Cc3cccnc3)CC2)c1O`: the pIC50 in assay [1] was 4.85. The pKd in assay [2] was 7.21.
With `O=C(CN1CCN(Cc2ccccc2)CC1)NCCc1ccccc1O`, the pIC50 in assay [1] is < 4.00. Also, in assay [2], the pKd is < 5.00.
Taken in the same sequence, the figures for `COC(=O)c1ccccc1/C=N/NC(=O)CN1CCN(Cc2ccccc2)CC1` were < 4.00 and < 5.00.
As for `C=CCc1cccc(/C=N/NC(=O)CN2CCN(Cc3ccccc3)CC2)c1O` [PAC-1], the pIC50 in assay [1] was 5.32. Further, the pKd in assay [2] was 7.28. The outcome in assay [3] and in assay [4] was Active. Further, in assay [5], the viability at 50 µM was determined as 58%. The Activity was 31% in [6], 11% in [7] and 0% in assay [8].
In assay [1], `C=CCc1cccc(/C=N/NC(=O)CN2CCN(Cc3ccncc3)CC2)c1O` showed a pIC50 of 4.68. Moreover, the pKd in assay [2] is 7.10.
Taken in the same sequence, the figures for `CSc1ccccc1/C=N/NC(=O)CN1CCN(Cc2ccccc2)CC1` were 4.21 and < 5.00.
The corresponding values for `COc1ccc(OC)c(CN2CCN(CC(=O)N/N=C/c3ccccc3O)CC2)c1` are 4.92 and 7.19.
In the case of `O=C(CN1CCN(Cc2ccccc2)CC1)NCc1ccccc1O`, the pIC50 in assay [1] was < 4.00. The pKd in assay [2] was < 5.00.
The corresponding values for `C=CCc1cc(/C=N/NC(=O)CN2CCN(Cc3ccccc3)CC2)c(O)c(CC=C)c1` are 5.74 and 7.37.
For `C=CCc1cccc(/C=N/NC(=O)CN2CCN(Cc3cccc(Cn4cc(CNC(=O)Cc5c(C)c6cc(S(=O)(=O)O)c(N)cc6oc5=O)nn4)c3)CC2)c1O`, the pIC50 in assay [1] was 4.83. In assay [2], the pKd is 7.21. For the same compound, the outcome in assay [9], in [10] and in [4] was Active. In addition, the Activity in assay [11] turned out to be 20%.
`C=CCc1cccc(/C=N/NC(=O)CN2CCN(Cc3ccc(F)cc3)CC2)c1O`: the pIC50 in [1] is 5.70. Also, in assay [2], the pKd is 7.32. Also, in assay [5], the viability at 50 µM was found to be 62%. In addition, the Activity in assay [6] came to 30%; in [7], 8%; in assay [8] it was 0%.
Consider `O=C(CN1CCN(Cc2ccccc2)CC1)N/N=C/c1ccccc1SSc1ccccc1/C=N/NC(=O)CN1CCN(Cc2ccccc2)CC1`, for which, in assay [1], the pIC50 is < 4.00. For the same compound, the pKd in [2] was < 5.00.
For the compound `O=C(CN1CCN(Cc2ccccc2)CC1)N/N=C/c1ccccc1C(=O)O`, the pIC50 in assay [1] was < 4.00. The pKd in [2] is < 5.00.
Taken in the same sequence, the figures for `C=CCc1cccc(/C=N/NC(=O)CN2CCN(Cc3ccc(OC)cc3)CC2)c1O` were 5.57 and 7.33.
The compound `C=CCc1cccc(/C=N/NC(=O)CN2CCN(Cc3ccccc3)CC2)c1OC` showed a pIC50 in assay [1] of 4.49. In addition, the negative logarithm of the Kd (pKd) in assay [2] is < 5.00.
As for `C=CCc1cccc(/C=N/NC(=O)CC2CCN(C(=O)OC(C)(C)C)CC2)c1O`, the pIC50 in assay [1] is 5.19. The pKd in [2] is 7.32. In addition, the inhibition result in assay [12] is “Active”.
`Nc1ccccc1/C=N/NC(=O)CN1CCN(Cc2ccccc2)CC1`: the pIC50 in assay [1] is < 4.00. Also, the pKd in assay [2] was < 5.00.
The corresponding values for `C=CCc1cccc(CNNC(=O)CN2CCN(Cc3ccccc3)CC2)c1O` are 4.23 and < 5.00.
Taken in the same sequence, the figures for `O=C(CN1CCN(Cc2ccccc2)CC1)N/N=C/c1ccccc1Cl` were 4.24 and < 5.00.
The compound `C=CCc1cccc(/C=N/NC(=O)CC2CCN(Cc3ccccc3)CC2)c1O` gave a negative-log IC50 (pIC50) in [1] of 5.55. In addition, in [2], the pKd was 7.36. In addition, in [12], the inhibition result is “Active”.
In assay [1], `C=CCc1cccc(/C=N/NC(=O)CN2CCN(Cc3cccc([N+](=O)[O-])c3)CC2)c1O` had a pIC50 of 5.34. Further, the negative logarithm of the Kd (pKd) in assay [2] was 7.35.
Taken in the same sequence, the figures for `O=C(CN1CCN(Cc2ccccc2)CC1)N/N=C/c1ccccc1S` were < 4.00 and < 5.00.
Compound `C=CCc1cccc(/C=N/NC(=O)CN2CCN(Cc3cc(OC)ccc3OC)CC2)c1O` had a pIC50 in assay [1] of 6.00. In addition, the pKd in [2] is 7.41.
Turning to `C=CCc1cccc(/C=N/NC(=O)CN2CCC(Cc3ccccc3)CC2)c1O`, the pIC50 in [1] was 5.57. Moreover, in [2], the pKd is 7.31. For the same compound, the viability at 50 µM in [5] was found to be 49%. Further, the Activity is 41% in [6], 10% in assay [7] and 0% in [8].
